The list is not random: actives were taken first. Their share in the collection is about 12%.
WT yeast gro inh = growth inhibition of WT yeast, mitochondrial fusion screen; mitochondrial fusion phenotypic screen, WT strain; inhibition, % at 10 µM; 190,000 tested, 2.1% active; AID 1362; in the data active = inhibition above about 58%; tested in S. cerevisiae
RAM inhibit = inhibitors of the yeast RAM network; 190,000 tested, 1.8% active; inhibition, % at 50 µM; S. cerevisiae dse1pr::URA3 reporter, 5-FOA growth OD615, 2 d; analog-sensitive cbk1-as2 kinase mutant strain; AID 868;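 active = inhibition above a set limit, 3 SD over mean compound inhibition, cut at about 8.4% in these data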;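 note: 0% = DMSO-only wells with no growth and 100% = 10 µM 1-NA-PP1 full growth; inhibition rescues growth on 5-FOA so higher OD means more RAM inhibition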
ABCG2 block = inhibitors of human ABCG2 transporter, ABCB1 counter-screen; IgMXP3 cells, JC-1 efflux, flow cytometry; inhibition, % at 6.6 µM; 190,000 tested, 0.1% active; AID 1325;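 active = inhibition above 80%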;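 note: 0% = DMSO and 100% = nicardipine control wells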
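Read-out basis: Efflux inhibition in percent versus controls | Test system: ABCG2 IgMXP3 and barcoded ABCB1 CCRF-Adr cell mix | Quantity: 3 million cells/mL in well | Schedule: 10 min at 25 °C | Control set: Nicardipine as high control, DMSO as low control | Reagent: JC-1 as fluorescent efflux pump substrate | Signal: Flow cytometry of retained JC-1 fluorescence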
ABCB1 inh = human ABCB1 inhibition, ABCG2 as counter-screen; AID 1326; inhibition, % at 6.6 µM; P08183; 190,000 tested, 0.067% active; CCRF-Adr cells, JC-1 efflux, flow cytometry; in the data active = inhibition above about 40%;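 note: 0% = vehicle and 100% = reference inhibitor; higher value means more JC-1 retained so stronger ABCB1 efflux block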
Lmaj promast = inhibitors of Leishmania major promastigote growth. Leishmania major promastigotes, resazurin fluorescence viability. inhibition, % at 10 µM. 200,000 tested, 9% active; in the data active = inhibition above about 50%;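 note: promastigotes grown with compound for 44 hours at 28 °C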
* = called active by the depositor; . = no result shown.

SMILES	WT yeast gro inh	RAM inhibit	ABCG2 block	ABCB1 inh	Lmaj promast
O=C(NC1CCN(Cc2ccccc2)CC1)C(NS(=O)(=O)c1cccc2nsnc12)c1ccccc1 (stereo not drawn)	-5.5	0.1	-0.9	0.1	51.0*
O=C(Nc1ccc(C(=O)N2CCOCC2)cc1)c1cc(-c2cccnc2)nc2ccc(Cl)cc12	-7.0	2.5	5.5	-0.2	10.9
COc1ccc(NS(=O)(=O)c2cccc(NC(=O)CCC(=O)c3ccc(Cl)cc3)c2)cc1	-16.9	7.2	1.8	0.0	79.5*
CCc1cccc(CC)c1NC(=S)N1CCn2cccc2C1c1ccncc1 (stereo not drawn)	-26.2	0.5	-1.2	-0.2	31.8
Cc1ccc(-c2nn3cnnc3c3ccccc23)cc1C	8.9	2.2	18.8	1.9	15.1
COCCNc1oc(-c2ccc(Cl)cc2)nc1C#N	2.4	-1.6	12.3	0.0	-14.7
CN(Cc1ccccc1NCC(=O)Nc1ccccc1C#N)C1CCCCC1	3.5	-0.1	-1.2	-0.3	38.9
Cc1ccccc1N(CC(=O)N/N=C/c1ccc(F)cc1)C(=O)c1ccccc1	5.4	1.8	12.4	1.4	99.2*
COC(=O)c1c(NC(=O)CC2Nc3ccccc3NC2=O)sc(C)c1C (stereo not drawn)	25.6	4.0	-1.0	-0.4	-3.3
CC1C/C(=C/c2ccco2)C(=O)/C(=C/c2ccco2)C1 (stereo not drawn)	11.9	1.8	-7.0	2.8	6.5
O=C(Nc1ncccn1)C1c2ccccc2Oc2ccccc21	-9.4	1.1	4.5	0.3	55.2*
CC(=O)Nc1ccc([C@H]2[C@H](C)CC[C@H]3C(=O)N4[C@@H](CC[C@@H](C)[C@@H]4c4ccc(NC(C)=O)cc4)C(=O)N32)cc1	-13.7	-0.1	-2.0	0.8	-5.6
COc1cc(CO)ccc1OCc1nnnn1-c1ccc(C)cc1	-4.7	-0.5	5.8	0.6	0.8
CC(C)(C)c1ccc(CN(Cc2ccccc2)C(c2ccccn2)c2nnnn2C(C)(C)C)cc1 (stereo not drawn)	22.3	4.1	3.2	0.9	76.8*
Cc1[nH]n(-c2ncc(-c3ccc(Cl)cc3)s2)c(=O)c1C(c1ccc(Cl)cc1)C(C#N)C#N (stereo not drawn)	19.6	8.6*	-23.4	-1.9	98.7*
CC(Oc1ccc(NC(=O)c2ccco2)cc1)C(=O)N1c2ccccc2CC1C (stereo not drawn)	-0.9	0.0	2.2	0.6	57.5*
O=[N+]([O-])c1ccc(S(=O)(=O)Nc2ccc(-c3csc(-c4ccccc4)n3)cc2)cc1	95.4*	6.8	3.1	0.7	21.8
CCOc1ccccc1OCCOCCN1CCN(Cc2ccccc2)CC1	11.2	1.8	-0.6	0.0	15.4
COc1ccccc1NS(=O)(=O)c1cc([N+](=O)[O-])ccc1N/N=C/c1c[nH]c2ccccc12	33.7	10.1*	6.3	3.7	33.6
Cc1ccc(NC(=O)CN(C)C(=O)CCC(=O)c2cccs2)cc1	-2.8	1.4	9.7	0.2	-4.2
CCOC(=O)Cn1c(=NC(=O)c2ccc([N+](=O)[O-])s2)sc2ccccc21	64.5*	6.5	0.4	0.0	79.6*
O=[N+]([O-])C(=C1Nc2ccccc2N1)/C(Cl)=C(/Cl)Br	0.0	0.5	0.3	-0.4	-5.2
Cc1ccc(C)c(-c2cc(C(=O)Nc3nccs3)c3ccccc3n2)c1	61.3*	0.0	3.9	1.3	14.1
COCCn1c(Cc2ccccc2)nnc1SCc1ccc([N+](=O)[O-])cc1	-1.9	1.7	0.0	0.3	51.5*
CCC(c1nnc(SCC(=O)Nc2ccc(Cl)cc2C(F)(F)F)n1C1CCCCC1)N(C)C (stereo not drawn)	8.6	0.0	3.5	2.8	-2.0
SMILES	WT yeast gro inh	RAM inhibit	ABCG2 block	ABCB1 inh	Lmaj promast
CN1CCN(c2ccc(S(=O)(=O)N3CCCCC3)cc2NC(=O)c2ccc(C#N)cc2)CC1	-13.6	0.6	0.8	0.2	1.7
CN(CC(=O)NC(=O)NC(C)(C)C)CC(=O)Nc1ccccc1Cl	7.9	3.0	2.2	0.7	4.0
CCOC(=O)Cc1nc2cc(Cl)ccc2o1	0.4	2.5	0.1	0.1	0.9
CC1CCC(NC(=O)CN2C(=O)COc3ccc(S(=O)(=O)N4CCCC4)cc32)CC1 (stereo not drawn)	-13.0	1.6	8.5	0.5	-0.7
CCCc1[nH]nc2c1C(c1ccc(O)c(OC)c1)C(C#N)=C(N)O2 (stereo not drawn)	10.3	0.0	0.1	0.0	80.0*
CC1=NN(c2ccc(F)cc2)C(=O)C1C(c1cccc(O)c1)c1c(C)[nH]n(-c2ccc(F)cc2)c1=O (stereo not drawn)	-6.2	2.7	-0.2	-0.2	71.7*
Cc1cc(C)nc(-n2nc(C)cc2NC(=O)CN2CCc3ccccc3C2)n1	2.3	1.3	6.4	8.3	54.2*
CCOC(=O)CC(NC(=O)Cn1nnc(-c2ccccc2F)n1)c1ccc(OC)cc1 (stereo not drawn)	-5.7	9.7*	2.2	0.8	4.4
O=C(Nc1nnc(-c2ccc3c(c2)CCCC3)o1)c1ccccc1	74.7*	0.5	-4.0	-2.4	96.3*
O=C(COc1cccc(NC(=O)c2cccc([N+](=O)[O-])c2)c1)c1ccc(Br)cc1	52.6	3.1	0.2	-0.1	21.9
COc1cc2c(cc1OC)C(C)N(C(=S)NC(=O)c1ccccc1)CC2 (stereo not drawn)	-7.6	-0.7	0.3	0.5	-4.9

Screens (PubChem)
